{
  "source": "paper PMC3227224",
  "about": "(The Journal of neuroscience : the official journal of the …, 2011)",
  "system": "γ-secretase",
  "assay_type": "in vivo, J20 hAPP transgenic mice",
  "method_in_brief": "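Mice of either sex, probe guide in left hippocampus (bregma −3.1 mm, 2.5 mm lateral, 1.2 mm below dura, 12° angle), freely moving in Raturn cages on 12 h light/dark. γ-Secretase inhibitor 3 mg/kg i.p. given during ongoing microdialysis; hourly dialysates in refrigerated collector. Aβ38/40/42 by multiplex electrochemiluminescence (C-terminal-specific capture, SULFO-TAG 6E10 detection), in duplicate; half-lives calculated.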",
  "data": [
    {"smiles": "C[C@H](NC(=O)Cc1cc(F)cc(F)c1)C(=O)N[C@H]1N=C(c2ccccc2)c2ccccc2N(C)C1=O", "note": "[Compound E]", "values": [
      {"measurement": "t1/2 of decline of total ISF Aβ after Compound E", "setting": "3 mo tg (plaque-free) J20 mice, Compound E 3 mg/kg i.p. at time 0 h, ISF sampled hourly at 1 μl/min, Aβ ELISA", "result": "~ 2 h"},
      {"measurement": "ISF Aβ38, Aβ40 and Aβ42 after Compound E in young mice", "setting": "young plaque-free (3 mo) tg mouse, first 5 h after Compound E 3 mg/kg i.p.", "result": "all 3 peptides fell together"}
    ]}
  ]
}
